# Experimental data from ChEMBL document CHEMBL4145456, “Synthesis and biological evaluation of novel 2-arylvinyl-substituted naphtho[2,3-d]imidazolium halide derivatives as potent antitumor agents” (Eur J Med Chem, 2018).
# The source made the active and inactive calls. The calls are words filed in the database; no cut-off is given here.
# What was measured:
# PC-3 [1] = assay: Antiproliferative activity against human PC3 cells after 48 hrs by CellTiter 96 aqueous one solution assay; format: functional, cell-based; settings: PC-3, 48 h
# How it was run: (§1)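 Cells in 10% FBS medium with penicillin/streptomycin at 37°C, 5% CO2, seeded at 3000-10000 per well and precultured 1 day. DMSO stocks (10 mM) were diluted to a 10 µM top working solution, then serially diluted 3-fold in medium. Exposure was 48 h. Read-out was MTS tetrazolium-to-formazan absorbance at 492 nm. IC50 came from a three-parameter logistic fit, mean of three independent experiments.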
# A-375 [2] = assay: Antiproliferative activity against human A375 cells after 48 hrs by CellTiter 96 aqueous one solution assay; format: functional, cell-based; settings: A-375, 48 h; how it was run: as §1
# HeLa = assay: Antiproliferative activity against human HeLa cells after 48 hrs by CellTiter 96 aqueous one solution assay; format: functional, cell-based; how it was run: as §1
# A-375 [3] = assay: Induction of apoptosis in human A375 cells assessed as decrease in survivin expression at 10 to 1000 nM after 48 hrs by Western blot analysis; format: functional, cell-based
# How it was run: (§2)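 A375 cells at 1×10^5 per well were treated for 48 h and lysed in RIPA buffer. Equal protein was run on 12% SDS-PAGE and transferred to PVDF, which was blocked in 5% milk/PBS for 1 h at room temperature. Primary antibodies (survivin, caspase-3, Bcl-2, PARP, p-ERK, total ERK, GAPDH) were used at 1:1000. GAPDH served as loading control.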
# A-375 [4] = assay: Induction of apoptosis in human A375 cells assessed as increase in procaspase-3 cleavage at 10 to 1000 nM after 48 hrs by Western blot analysis; format: functional, cell-based; how it was run: as §2
# A-375 [5] = assay: Induction of apoptosis in human A375 cells assessed as decrease in Bcl-2 expression at 10 to 1000 nM after 48 hrs by Western blot analysis; format: functional, cell-based; how it was run: as §2
# A-375 [6] = assay: Induction of apoptosis in human A375 cells assessed as viable cells at 10 nM after 24 hrs by Annexin V/propidium iodide staining-based FACS analysis (reference value: 92.2%); format: functional; settings: A-375, 24 h, read-out: Activity
# A-375 [7] = assay: Induction of apoptosis in human A375 cells assessed as viable cells at 100 nM after 24 hrs by Annexin V/propidium iodide staining-based FACS analysis (reference value: 92.2%); format: functional; settings: A-375, 24 h, read-out: Activity
# A-375 [8] = assay: Induction of apoptosis in human A375 cells assessed as viable cells at 1000 nM after 24 hrs by Annexin V/propidium iodide staining-based FACS analysis (reference value: 92.2%); format: functional; settings: A-375, 24 h, read-out: Activity
# PC-3 [9] = assay: Induction of apoptosis in human PC3 cells assessed as viable cells at 1 nM after 24 hrs by Annexin V/propidium iodide staining-based FACS analysis (reference value: 97.0%); format: functional; settings: PC-3, 24 h, read-out: Activity
# PC-3 [10] = assay: Induction of apoptosis in human PC3 cells assessed as viable cells at 10 nM after 24 hrs by Annexin V/propidium iodide staining-based FACS analysis (reference value: 97.0%); format: functional; settings: PC-3, 24 h, read-out: Activity
# PC-3 [11] = assay: Induction of apoptosis in human PC3 cells assessed as viable cells at 100 nM after 24 hrs by Annexin V/propidium iodide staining-based FACS analysis (reference value: 97.0%); format: functional; settings: PC-3, 24 h, read-out: Activity
# A-375 [12] = assay: Induction of apoptosis in human A375 cells after 24 hrs by Annexin V/propidium iodide staining-based FACS analysis; format: functional, cell-based
# Ehrlich = assay: Antitumor activity against mouse EAC cells implanted in ICR mouse assessed as tumor growth inhibition at 30 mg/kg, ip qd dosed for 10 consecutive days relative to control; settings: read-out: TGI
# Mus musculus [13] = assay: Toxicity in ICR mouse implanted with EAC cells assessed as decrease in spleen index at 0.06 to 0.6 mg/kg, ip qd dosed for 10 consecutive days; format: organism-based; settings: in vivo
# How it was run: (§3)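 Adult male ICR mice, 6 weeks, 20-25 g, n=7 per group. Given 5×10^6 EAC cells s.c. in the right thigh; cells came from intraperitoneal passage in donor mice. From day 1, dosed i.p. daily for 10 d (0.1 mL/10 g) in saline with 4% DMA and 2% Solutol HS15; vehicle controls included. Spleen and thymus weighed at sacrifice; organ index is organ weight/body weight.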
# Mus musculus [14] = assay: Toxicity in ICR mouse implanted with EAC cells assessed as decrease in thymus index at 0.06 to 0.6 mg/kg, ip qd dosed for 10 consecutive days; format: organism-based; settings: in vivo; how it was run: as §3
# Homo sapiens [15] = organism: Homo sapiens; assay: Induction of microtubule disruption in human A375 cells assessed as appearance of rounded cell at 70 nM after 24 hrs by FITC/DAPI staining-based fluorescence assay
# How it was run: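 A375 cells at 8×10^3 per well were treated for 24 h at 37°C, then washed, fixed, blocked and permeabilized. They were stained with anti-α-tubulin overnight and a FITC secondary for 3 h, and nuclei were counterstained with DAPI. Automated imaging was at 200×, and rounded cells were scored from morphology.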
# Homo sapiens [16] = organism: Homo sapiens; assay: Induction of microtubule disruption in human A375 cells assessed as cell detachment at 70 nM after 24 hrs by FITC/DAPI staining-based fluorescence assay
# How it was run: (§4)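 A375 cells grown in 96-well plates, 8×10^3 cells/well, exposed to DMSO vehicle or compound for 24 h at 37°C. Cells were washed, then fixed, blocked and permeabilized. They were stained overnight with monoclonal α-tubulin primary antibody, then 3 h with FITC-labelled secondary; nuclei counterstained with DAPI. Imaged on an automated imaging system at 200×. Paclitaxel served as positive control.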
# Homo sapiens [17] = organism: Homo sapiens; assay: Induction of microtubule disruption in human A375 cells assessed as cell shrunk with improper microtubule bundling at 70 nM after 24 hrs by FITC/DAPI staining-based fluorescence assay; how it was run: as §4
SMILES,IC50 (PC-3 [1]) [µM],IC50 (A-375 [2]) [µM],IC50 (HeLa) [µM],also measured
CC[n+]1c2c(n(C3CC3)c1/C=C/c1ccc(O)c(OC)c1)C(=O)c1ccccc1C2=O,0.038,13.9,18.5,–
COCC[n+]1c2c(n(Cc3cccc(OC)c3)c1/C=C/c1c[nH]c3ccccc13)C(=O)c1ccccc1C2=O,0.215,0.353,1.37,–
CC[n+]1c2c(n(C3CC3)c1/C=C/c1cc(OC)c(OC)c(OC)c1)C(=O)c1ccccc1C2=O,0.143,26,> 30,–
CC[n+]1c2c(n(C(C)C)c1/C=C/c1ccc(C)cc1)C(=O)c1ccccc1C2=O,0.022,1.07,1.12,Activity (A-375 [3]): Active; Activity (A-375 [4]): Active; Activity (A-375 [5]): Active; viability at 0.01 µM (A-375 [6]): 88.3%; viability at 0.1 µM (A-375 [7]): 82.2%; viability at 1 µM (A-375 [8]): 65.7%; viability at 0.001 µM (PC-3 [9]): 98%; viability at 0.01 µM (PC-3 [10]): 96.5%; viability at 0.1 µM (PC-3 [11]): 75.6%; Activity (A-375 [12]): Dose-dependent effect
CC[n+]1c2c(n(C3CC3)c1/C=C/c1cccc([N+](=O)[O-])c1)C(=O)c1ccccc1C2=O,0.028,5.36,11.3,–
O=P1(N(CCCl)CCCl)NCCCO1 (stereo not drawn) [CYCLOPHOSPHAMIDE ANHYDROUS],–,–,–,inhibition in vivo at 30 mg/kg (Ehrlich): 48.9%
COCC[n+]1c2c(n(Cc3ccccc3)c1/C=C/c1c[nH]c3ccccc13)C(=O)c1ccccc1C2=O.[Br-],–,–,–,Activity (Mus musculus [13]): Non-Toxic; Activity (Mus musculus [14]): Non-Toxic
CC[n+]1c2c(n(C(C)C)c1/C=C/c1cccc(O)c1)C(=O)c1ccccc1C2=O,0.14,2.94,13,–
CC[n+]1c2c(n(C(C)C)c1/C=C/c1c[nH]c3ccccc13)C(=O)c1ccccc1C2=O,0.071,0.553,6.12,–
COCC[n+]1c2c(n(Cc3ccccc3)c1/C=C/C=C/c1ccccc1)C(=O)c1ccccc1C2=O,0.212,0.551,1.28,–
CC[n+]1c2c(n(C3CC3)c1/C=C/c1ccc(OC)c(OC)c1)C(=O)c1ccccc1C2=O,0.066,8,13.5,–
CC[n+]1c2c(n(C(C)C)c1/C=C/c1ccc(O)c(OC)c1)C(=O)c1ccccc1C2=O,0.09,6.58,> 30,–
COCC[n+]1c2c(n(Cc3cccc(OC)c3)c1/C=C/c1cccc(O)c1)C(=O)c1ccccc1C2=O,0.222,1.12,7.33,–
CC[n+]1c2c(n(C3CC3)c1/C=C/c1c[nH]c3ccccc13)C(=O)c1ccccc1C2=O,0.052,0.891,2.05,–
CC[n+]1c2c(n(C(C)C)c1/C=C/c1ccc([N+](=O)[O-])cc1)C(=O)c1ccccc1C2=O,0.039,1.43,9.93,–
COCC[n+]1c2c(n(Cc3ccccc3)c1/C=C/c1cccc(O)c1)C(=O)c1ccccc1C2=O,0.1,0.791,4.86,–
COCC[n+]1c2c(n(Cc3cccc(OC)c3)c1/C=C/c1cc(OC)c(OC)c(OC)c1)C(=O)c1ccccc1C2=O,0.291,1,7.5,–
CC[n+]1c2c(n(C3CC3)c1/C=C/c1ccccc1)C(=O)c1ccccc1C2=O,0.038,1.31,6.54,–
COCC[n+]1c2c(n(Cc3ccccc3)c1/C=C/c1ccc(O)c(OC)c1)C(=O)c1ccccc1C2=O,0.022,0.536,1.13,–
COCC[n+]1c2c(n(Cc3ccccc3)c1C)C(=O)c1ccccc1C2=O,0.073,1.14,10,–
CC(=O)O[C@H]1C(=O)[C@@]2(C)[C@H]([C@H](OC(=O)c3ccccc3)[C@]3(O)C[C@H](OC(=O)[C@H](O)[C@@H](NC(=O)c4ccccc4)c4ccccc4)C(C)=C1C3(C)C)[C@]1(OC(C)=O)CO[C@@H]1C[C@@H]2O,–,–,–,Activity (Homo sapiens [15]): Active; Activity (Homo sapiens [16]): Active; Activity (Homo sapiens [17]): Active
CC[n+]1c2c(n(C(C)C)c1/C=C/c1ccc(O)cc1)C(=O)c1ccccc1C2=O,0.072,5.58,> 30,–
